Here are results for nine compounds from ChEMBL document CHEMBL2346620, “Design, synthesis and antithrombotic evaluation of novel dabigatran prodrugs containing methyl ferulate” (Bioorg Med Chem Lett, 2013).

In assay [1] the test system is Platelet. The assay can be described thus: Inhibition of ADP-induced rabbit platelet aggregation compound pre-incubated in rabbit liver microsomal suspension. It is filed as functional, microsomes. Particulars: Oryctolagus cuniculus. The gist of the method:
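Before the in vitro assay, prodrugs were incubated in rabbit liver microsomal suspension. Rabbit platelet aggregation was then induced with ADP. IC50 is the drug concentration giving half-maximal inhibition of aggregation. Mean ± SD from six independent experiments.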

The target of assay [2] is Prothrombin (Homo sapiens, UniProt P00734). The assay can be described thus: Binding affinity to human thrombin.
The test system of assay [3] is Platelet. Kind of assay: Inhibition of thrombin-induced rabbit platelet aggregation compound pre-incubated in rabbit liver microsomal suspension. It is filed as functional, microsomes, Microsome. As to conditions: Oryctolagus cuniculus. Put shortly: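 Each compound was first incubated in rabbit liver microsomal suspension, then tested in rabbit platelet aggregation induced by thrombin. IC50 is the concentration giving half-maximal inhibition of aggregation. Mean ± SD of six independent experiments.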
On the technique in general: Liver microsomes are a subcellular fraction often used to study metabolism.

Assay [4] concerns Rattus norvegicus. Kind of assay: Antithrombotic activity in intragastrically dosed rat venous thrombosis model. As to conditions: po. It is filed as functional. Put shortly: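 Reyers rat venous thrombosis model with intragastric dosing over 0.1–20 mg/kg, and a vehicle-treated control group. Read-out is dry clot weight. Eight animals per group, mean ± SD. ED50 is taken from the dose–response curve of clot weight against log dose (μmol/kg).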

Calls of active or inactive are those of the source. The calls are words filed in the database; no cut-off is given here.

Turning to `CCCCCCOC(=O)NC(=N)c1ccc(NCc2nc3cc(C(=O)N(CCC(=O)OCC)c4ccccn4)ccc3n2C)cc1` [DABIGATRAN ETEXILATE], the inhibition entry in assay [1] (Microsome) is “inactive”. Besides, in assay [2], the affinity corresponds to a Ki of 0.0045 µM. In addition, in assay [3], inhibition was half-maximal at 0.337 µM (IC50). Besides, the ED50 in assay [4] amounted to 7.8 µmol/kg.

In assay [3], `COC(=O)/C=C/c1ccc(OC(=O)CCN(C(=O)c2ccc3c(c2)nc(CNc2ccc(/C(N)=N\C(=O)OC)cc2)n3C)c2ccccn2)c(OC)c1` gave an IC50 of 0.841 µM.

With `CCCCCOC(=O)/N=C(/N)c1ccc(NCc2nc3cc(C(=O)N(CCC(=O)Oc4ccc(/C=C/C(=O)OC)cc4OC)c4ccccn4)ccc3n2C)cc1`, half-maximal inhibition in assay [3] (IC50) was put at 0.206 µM.

For `CCOC(=O)/N=C(/N)c1ccc(NCc2nc3cc(C(=O)N(CCC(=O)Oc4ccc(/C=C/C(=O)OC)cc4OC)c4ccccn4)ccc3n2C)cc1`, half-maximal inhibition in assay [3] (IC50) required 0.453 µM.

Regarding `COC(=O)/C=C/c1ccc(OC(=O)CCN(C(=O)c2ccc3c(c2)nc(CNc2ccc(/C(N)=N\C(=O)OCc4ccccc4)cc2)n3C)c2ccccn2)c(OC)c1`, the IC50 in assay [3] was determined as 0.687 µM.

In assay [3], `COC(=O)/C=C/c1ccc(OC(=O)CCN(C(=O)c2ccc3c(c2)nc(CNc2ccc(/C(N)=N\C(=O)OC(C)C)cc2)n3C)c2ccccn2)c(OC)c1` registered an IC50 of 0.784 µM.

On to `CCCCCCOC(=O)/N=C(/N)c1ccc(NCc2nc3cc(C(=O)N(CCC(=O)Oc4ccc(/C=C/C(=O)OC)cc4OC)c4ccccn4)ccc3n2C)cc1`, for which the IC50 in assay [1] is 5800 µM; in assay [3], 0.29 µM. Also, the 50% effect level in assay [4] (ED50) was put at a dose of 3.7 µmol/kg.

In assay [1], `COc1cc(/C=C/C(=O)O)ccc1O` [FERULATE] had an IC50 of 2700 µM.

In assay [3], `COC(=O)/C=C/c1ccc(OC(=O)CCN(C(=O)c2ccc3c(c2)nc(CNc2ccc(/C(N)=N\C(=O)OC(C)(C)C)cc2)n3C)c2ccccn2)c(OC)c1` showed an IC50 of 0.607 µM.

The Ki is a dissociation constant, usually derived from enzyme kinetics or from competition with a known ligand. Lower therefore signals tighter binding. As usually defined, the IC50 is the concentration at which inhibition is half-maximal. A lower IC50 goes with greater potency. Usually ED50 stands for the midpoint of the dose-response relation.
